A short description of the assay: Binding affinity to Escherichia coli BL21 (DE3) IspF at 10 degC in pH 7 sodium phosphate buffer by SPR binding assay. Put shortly:
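Recombinant E. coli IspF expressed in BL21(DE3), >95% pure, amine-coupled to CM5 chip at ~100 μg/mL in 10 mM acetate pH 5.5 (4500–5500 RU). Ligands 0.1 μM–10 mM in 50 mM sodium phosphate pH 7, 2 mM MgCl, 30 μL/min, 10 °C; triplicate injections, blank-subtracted.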
On the technique in general: In SPR one partner is held on a chip, and binding of the other changes the refractive index at the surface.

The values that follow come from ChEMBL document CHEMBL1153426, “A structure-based approach to ligand discovery for 2C-methyl-D-erythritol-2,4-cyclodiphosphate synthase: a target for antimicrobial therapy” (J Med Chem, 2009).

Broadly, the Kd is the free concentration of one partner at which half of the binding sites on the other are occupied at equilibrium, for simple one-to-one binding. Take `O=C(O)CCCC(=O)Nc1ccc2c(c1)OCO2`: the Kd result was “Not Active”. The same measure, in the same setting: then `NC(=O)CSc1cc(N)nc(N)n1`, with “Not Active”.

In the case of `Nc1ccn([C@H]2O[C@@H](CO)[C@H]3OP(=O)(O)O[C@H]32)c(=O)n1` (mixture of isomers), the Kd (read-out: Kd) came to 20.5 mM. For `Nc1nnc(-c2nonc2N)o1`, the Kd result is reported as “Not Active”.
